According to ChEMBL document CHEMBL2169803, “Brain Penetrant LRRK2 Inhibitor” (ACS Med Chem Lett, 2012):
Calls of active or inactive are those of the source. The rule behind the calls is not given here.

Experiments:
[1] = biological target: Leucine-rich repeat serine/threonine-protein kinase 2 (Homo sapiens) (UniProt Q5S007); settings: HEK293, 1 uM
[2] = system: Leucine-rich repeat serine/threonine-protein kinase 2 (Homo sapiens), Q5S007 [G2019S]; settings: HEK293, 1 uM
Mus musculus [3] = test: Inhibition of LRRK2 in C57BL/6 mouse brain at 100 mg/kg, ip by ADP-acylphosphate probe-based mass spectrometry relative to vehicle-treated control; format: functional
Method in brief: (§1)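 KiNativ chemical proteomics on brains and spleens from mice dosed intraperitoneally at 3, 10, 30, 50 or 100 mg/kg, compared against vehicle-treated animals. Tissue lysed in 5× volume of detergent-free buffer and labeled with an ADP-acylphosphate probe. After workup and trypsin digestion, probe labeling was quantified by mass spectrometry across >150 protein and lipid kinases. Values reflect 5× dilution relative to intact tissue.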

Mus musculus [4] = test: Inhibition of TBK1 in ip dosed C57BL/6 mouse brain by ADP-acylphosphate probe-based mass spectrometry; format: functional, organism-based
Method in brief: as §1

Mus musculus [5] = test: Inhibition of LRRK2 autophosphorylation at Ser910 and Ser935 in C57BL/6 mouse kidney at 50 mg/kg, ip by immunoblotting analysis relative to vehicle-treated control; format: functional, organism-based; design: dose 50 mg/kg
[6] = biological target: T1, MAP kinase-interacting serine/threonine-protein kinase 2 (Homo sapiens, UniProt Q9HBH9); test: Inhibition of MNK2 at 10 uM by radiometric assay
Method in brief: (§2)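 Dundee panel of 138 kinases screened at 10 μM compound using radioactivity-based enzymatic assays. Activity was expressed relative to DMSO control.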
Target sequence in this assay (Q9HBH9 whole entry, looked up): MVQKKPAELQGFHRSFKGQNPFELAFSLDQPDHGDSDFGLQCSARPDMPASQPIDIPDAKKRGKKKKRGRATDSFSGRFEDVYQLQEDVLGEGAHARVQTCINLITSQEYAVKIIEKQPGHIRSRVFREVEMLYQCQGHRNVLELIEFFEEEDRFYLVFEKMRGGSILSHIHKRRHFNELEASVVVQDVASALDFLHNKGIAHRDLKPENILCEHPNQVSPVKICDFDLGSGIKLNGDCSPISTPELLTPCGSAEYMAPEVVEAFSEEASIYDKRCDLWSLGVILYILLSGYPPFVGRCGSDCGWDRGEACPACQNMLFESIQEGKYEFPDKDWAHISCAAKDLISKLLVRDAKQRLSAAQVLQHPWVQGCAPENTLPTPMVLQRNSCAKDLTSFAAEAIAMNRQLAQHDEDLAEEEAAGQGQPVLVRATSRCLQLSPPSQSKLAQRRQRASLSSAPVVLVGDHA

Mus musculus [7] = test: Inhibition of LRRK2 in C57BL/6 mouse spleen at 3 mg/kg, ip by ADP-acylphosphate probe-based mass spectrometry relative to vehicle-treated control; format: functional; settings: C57BL/6, Spleen, route intraperitoneal
Method in brief: as §1

Mus musculus [8] = test: Inhibition of LRRK2 autophosphorylation at Ser910 and Ser935 in C57BL/6 mouse spleen at 100 mg/kg, ip by immunoblotting analysis relative to vehicle-treated control; format: functional, organism-based; design: dose 100 mg/kg
[9] = biological target: T2, Mitogen-activated protein kinase kinase kinase 9 (Homo sapiens, UniProt P80192); test: Inhibition of MLK1 by radiometric assay
Method in brief: (§3)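 Radioactivity-based enzymatic kinase assay run in the Dundee profiling panel of 138 kinases. Kinases were first screened at 10 μM inhibitor, with activity expressed relative to a DMSO control. A dose–response analysis then gave the IC50.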
Target sequence in this assay (P80192 whole entry): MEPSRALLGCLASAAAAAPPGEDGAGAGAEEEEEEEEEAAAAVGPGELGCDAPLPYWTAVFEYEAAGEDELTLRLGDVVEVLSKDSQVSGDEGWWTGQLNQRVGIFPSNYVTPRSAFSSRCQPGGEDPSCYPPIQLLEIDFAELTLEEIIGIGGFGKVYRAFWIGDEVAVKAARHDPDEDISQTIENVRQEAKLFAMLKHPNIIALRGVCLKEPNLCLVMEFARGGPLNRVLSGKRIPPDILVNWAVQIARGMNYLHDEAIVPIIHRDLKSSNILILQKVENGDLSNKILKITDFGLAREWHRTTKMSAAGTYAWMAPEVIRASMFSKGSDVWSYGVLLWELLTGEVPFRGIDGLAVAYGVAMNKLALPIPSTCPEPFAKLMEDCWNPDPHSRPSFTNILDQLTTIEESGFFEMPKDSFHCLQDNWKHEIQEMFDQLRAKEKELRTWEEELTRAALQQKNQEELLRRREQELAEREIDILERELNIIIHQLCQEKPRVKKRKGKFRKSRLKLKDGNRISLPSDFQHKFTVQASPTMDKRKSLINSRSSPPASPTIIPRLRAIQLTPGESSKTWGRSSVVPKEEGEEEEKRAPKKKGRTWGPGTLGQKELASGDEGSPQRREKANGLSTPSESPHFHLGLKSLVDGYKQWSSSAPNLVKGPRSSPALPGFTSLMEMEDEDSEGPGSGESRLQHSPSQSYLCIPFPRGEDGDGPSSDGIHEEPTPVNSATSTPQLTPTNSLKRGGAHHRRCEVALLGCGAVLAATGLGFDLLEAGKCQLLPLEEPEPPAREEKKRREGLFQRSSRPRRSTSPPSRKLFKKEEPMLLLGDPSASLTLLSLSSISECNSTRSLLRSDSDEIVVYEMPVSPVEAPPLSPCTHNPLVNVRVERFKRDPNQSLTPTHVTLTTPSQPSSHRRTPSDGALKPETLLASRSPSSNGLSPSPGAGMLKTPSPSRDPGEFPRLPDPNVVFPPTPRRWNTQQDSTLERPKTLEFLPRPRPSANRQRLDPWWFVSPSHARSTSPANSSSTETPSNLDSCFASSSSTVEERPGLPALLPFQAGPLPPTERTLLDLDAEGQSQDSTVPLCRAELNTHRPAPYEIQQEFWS

Mus musculus [10] = test: Inhibition of LRRK2 autophosphorylation at Ser910 and Ser935 in C57BL/6 mouse brain at 10 mg/kg, ip by immunoblotting analysis relative to vehicle-treated control; format: functional, organism-based; design: dose 10 mg/kg
Liver = test: Half life in mouse liver microsomes at 1 uM; format: ADME, Microsome
Method in brief: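 Metabolic stability determined by incubation with mouse liver microsomes; half-life (T1/2) reported in minutes.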

Mus musculus [11] = test: Inhibition of LRRK2 autophosphorylation at Ser910 and Ser935 in C57BL/6 mouse kidney at 100 mg/kg, ip by immunoblotting analysis relative to vehicle-treated control; format: functional, organism-based; design: dose 100 mg/kg
Mus musculus [12] = test: Inhibition of LRRK2 in C57BL/6 mouse spleen at 30 to 100 mg/kg, ip by ADP-acylphosphate probe-based mass spectrometry relative to vehicle-treated control; format: functional; settings: dose mg/kg 30-100; route intraperitoneal
Method in brief: as §1

Mus musculus [13] = test: Inhibition of LRRK2 autophosphorylation at Ser910 and Ser935 in C57BL/6 mouse brain at 50 mg/kg, ip by immunoblotting analysis relative to vehicle-treated control; format: functional, organism-based; design: dose 50 mg/kg
[14] = biological target: Leucine-rich repeat serine/threonine-protein kinase 2 (Mus musculus) (UniProt Q5S006); test: Inhibition of LRRK2 autophosphorylation at Ser910 and Ser935 Swiss mouse 3T3 cells by immunoblotting analysis; format: cell-based
Method in brief: (§4)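 Mouse Swiss 3T3 cells or mouse embryonic fibroblasts were treated with DMSO or increasing concentrations of compound for 90 min. Lysates were immunoblotted for LRRK2 phospho-Ser910, phospho-Ser935 and total LRRK2. Immunoblots were run in duplicate and are representative of at least two independent experiments.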

[15] = biological target: Leucine-rich repeat serine/threonine-protein kinase 2 (Mus musculus) (UniProt Q5S006); test: Inhibition of LRRK2 autophosphorylation at Ser910 and Ser935 mouse embryonic fibroblast cells by immunoblotting analysis; format: cell-based
Method in brief: as §4

Mus musculus [16] = test: Half life in mouse at 1 mg/kg, iv; format: ADME, organism-based; design: dose 1 mg/kg, route intravenous; settings: in vivo
Method in brief: (§5)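 Mouse pharmacokinetics run by a contract lab; parameters reported include oral bioavailability (%F), plasma AUClast and half-life. Full PK parameter set is given in the Supporting Information.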

Mus musculus [17] = test: Inhibition of JNK2 in C57BL/6 mouse brain at 50 and 100 mg/kg, ip by ADP-acylphosphate probe-based mass spectrometry relative to vehicle-treated control; format: functional; settings: C57BL/6, ip, route intraperitoneal
Method in brief: as §1

Mus musculus [18] = test: Inhibition of LRRK2 in C57BL/6 mouse brain at 30 mg/kg, ip by ADP-acylphosphate probe-based mass spectrometry relative to vehicle-treated control; format: functional; settings: C57BL/6, Brain, route intraperitoneal
Method in brief: as §1

Mus musculus [19] = test: Inhibition of JNK3 in ip dosed C57BL/6 mouse brain by ADP-acylphosphate probe-based mass spectrometry; format: functional, organism-based
Method in brief: as §1

Mus musculus [20] = test: Inhibition of JNK1 in ip dosed C57BL/6 mouse brain by ADP-acylphosphate probe-based mass spectrometry; format: functional, organism-based
Method in brief: as §1

Mus musculus [21] = test: Inhibition of LRRK2 in C57BL/6 mouse spleen at 10 mg/kg, ip by ADP-acylphosphate probe-based mass spectrometry relative to vehicle-treated control; format: functional; settings: C57BL/6, Spleen, route intraperitoneal
Method in brief: as §1

Mus musculus [22] = test: Inhibition of LRRK2 autophosphorylation at Ser910 and Ser935 in C57BL/6 mouse brain at 30 mg/kg, ip by immunoblotting analysis relative to vehicle-treated control; format: functional, organism-based; design: dose 30 mg/kg
Mus musculus [23] = test: Inhibition of TBK1 in C57BL/6 mouse brain at 50 and 100 mg/kg, ip by ADP-acylphosphate probe-based mass spectrometry relative to vehicle-treated control; format: functional; settings: C57BL/6, ip, route intraperitoneal
Method in brief: as §1

Mus musculus [24] = test: AUClast in mouse at 10 mg/kg, po; format: ADME, organism-based, Plasma; design: time 0 - last, dose 10 mg/kg, route oral; settings: in vivo
Method in brief: as §5

[25] = system: Mast/stem cell growth factor receptor Kit (Homo sapiens), P10721 [L576P]; test: Inhibition of cKIT L576P mutant at 1 uM by KinomeScan assay
Mus musculus [26] = test: Inhibition of LRRK2 autophosphorylation at Ser910 and Ser935 in C57BL/6 mouse spleen at 50 mg/kg, ip by immunoblotting analysis relative to vehicle-treated control; format: functional, organism-based; design: dose 50 mg/kg
Mus musculus [27] = test: Inhibition of LRRK2 in ip dosed C57BL/6 mouse brain by ADP-acylphosphate probe-based mass spectrometry; format: functional, organism-based
Method in brief: as §1

Mus musculus [28] = test: Inhibition of LRRK2 in C57BL/6 mouse brain at 50 mg/kg, ip by ADP-acylphosphate probe-based mass spectrometry relative to vehicle-treated control; format: functional; settings: C57BL/6, Brain, route intraperitoneal
Method in brief: as §1

Mus musculus [29] = test: Inhibition of JNK2 in ip dosed C57BL/6 mouse brain by ADP-acylphosphate probe-based mass spectrometry; format: functional, organism-based
Method in brief: as §1

[30] = biological target: T2, Mitogen-activated protein kinase kinase kinase 9; test: Inhibition of MLK1 at 10 uM by radiometric assay
Method in brief: as §2
Target sequence in this assay (P80192 whole entry, looked up): as the sequence (P80192 whole entry) above

Mus musculus [31] = test: Inhibition of LRRK2 autophosphorylation at Ser910 and Ser935 in C57BL/6 mouse brain at 100 mg/kg, ip by immunoblotting analysis relative to vehicle-treated control; format: functional, organism-based; design: dose 100 mg/kg
Mus musculus [32] = test: Inhibition of JNK1 in C57BL/6 mouse brain at 50 and 100 mg/kg, ip by ADP-acylphosphate probe-based mass spectrometry relative to vehicle-treated control; format: functional; settings: C57BL/6, ip, route intraperitoneal
Method in brief: as §1

[33] = Oral bioavailability in mouse at 10 mg/kg; format: ADME, organism-based; settings: in vivo
Method in brief: as §5

[34] = biological target: T1, MAP kinase-interacting serine/threonine-protein kinase 2; test: Inhibition of MNK2 by radiometric assay
Method in brief: as §3

Mus musculus [35] = test: Inhibition of JNK3 in C57BL/6 mouse brain at 50 and 100 mg/kg, ip by ADP-acylphosphate probe-based mass spectrometry relative to vehicle-treated control; format: functional; settings: C57BL/6, ip, route intraperitoneal
Method in brief: as §1

Mus musculus [36] = test: Inhibition of LRRK2 in ip dosed C57BL/6 mouse spleen by ADP-acylphosphate probe-based mass spectrometry; format: functional, organism-based
Method in brief: as §1

Chain of Leucine-rich repeat serine/threonine-protein kinase 2 (Mus musculus) (Q5S006 whole entry): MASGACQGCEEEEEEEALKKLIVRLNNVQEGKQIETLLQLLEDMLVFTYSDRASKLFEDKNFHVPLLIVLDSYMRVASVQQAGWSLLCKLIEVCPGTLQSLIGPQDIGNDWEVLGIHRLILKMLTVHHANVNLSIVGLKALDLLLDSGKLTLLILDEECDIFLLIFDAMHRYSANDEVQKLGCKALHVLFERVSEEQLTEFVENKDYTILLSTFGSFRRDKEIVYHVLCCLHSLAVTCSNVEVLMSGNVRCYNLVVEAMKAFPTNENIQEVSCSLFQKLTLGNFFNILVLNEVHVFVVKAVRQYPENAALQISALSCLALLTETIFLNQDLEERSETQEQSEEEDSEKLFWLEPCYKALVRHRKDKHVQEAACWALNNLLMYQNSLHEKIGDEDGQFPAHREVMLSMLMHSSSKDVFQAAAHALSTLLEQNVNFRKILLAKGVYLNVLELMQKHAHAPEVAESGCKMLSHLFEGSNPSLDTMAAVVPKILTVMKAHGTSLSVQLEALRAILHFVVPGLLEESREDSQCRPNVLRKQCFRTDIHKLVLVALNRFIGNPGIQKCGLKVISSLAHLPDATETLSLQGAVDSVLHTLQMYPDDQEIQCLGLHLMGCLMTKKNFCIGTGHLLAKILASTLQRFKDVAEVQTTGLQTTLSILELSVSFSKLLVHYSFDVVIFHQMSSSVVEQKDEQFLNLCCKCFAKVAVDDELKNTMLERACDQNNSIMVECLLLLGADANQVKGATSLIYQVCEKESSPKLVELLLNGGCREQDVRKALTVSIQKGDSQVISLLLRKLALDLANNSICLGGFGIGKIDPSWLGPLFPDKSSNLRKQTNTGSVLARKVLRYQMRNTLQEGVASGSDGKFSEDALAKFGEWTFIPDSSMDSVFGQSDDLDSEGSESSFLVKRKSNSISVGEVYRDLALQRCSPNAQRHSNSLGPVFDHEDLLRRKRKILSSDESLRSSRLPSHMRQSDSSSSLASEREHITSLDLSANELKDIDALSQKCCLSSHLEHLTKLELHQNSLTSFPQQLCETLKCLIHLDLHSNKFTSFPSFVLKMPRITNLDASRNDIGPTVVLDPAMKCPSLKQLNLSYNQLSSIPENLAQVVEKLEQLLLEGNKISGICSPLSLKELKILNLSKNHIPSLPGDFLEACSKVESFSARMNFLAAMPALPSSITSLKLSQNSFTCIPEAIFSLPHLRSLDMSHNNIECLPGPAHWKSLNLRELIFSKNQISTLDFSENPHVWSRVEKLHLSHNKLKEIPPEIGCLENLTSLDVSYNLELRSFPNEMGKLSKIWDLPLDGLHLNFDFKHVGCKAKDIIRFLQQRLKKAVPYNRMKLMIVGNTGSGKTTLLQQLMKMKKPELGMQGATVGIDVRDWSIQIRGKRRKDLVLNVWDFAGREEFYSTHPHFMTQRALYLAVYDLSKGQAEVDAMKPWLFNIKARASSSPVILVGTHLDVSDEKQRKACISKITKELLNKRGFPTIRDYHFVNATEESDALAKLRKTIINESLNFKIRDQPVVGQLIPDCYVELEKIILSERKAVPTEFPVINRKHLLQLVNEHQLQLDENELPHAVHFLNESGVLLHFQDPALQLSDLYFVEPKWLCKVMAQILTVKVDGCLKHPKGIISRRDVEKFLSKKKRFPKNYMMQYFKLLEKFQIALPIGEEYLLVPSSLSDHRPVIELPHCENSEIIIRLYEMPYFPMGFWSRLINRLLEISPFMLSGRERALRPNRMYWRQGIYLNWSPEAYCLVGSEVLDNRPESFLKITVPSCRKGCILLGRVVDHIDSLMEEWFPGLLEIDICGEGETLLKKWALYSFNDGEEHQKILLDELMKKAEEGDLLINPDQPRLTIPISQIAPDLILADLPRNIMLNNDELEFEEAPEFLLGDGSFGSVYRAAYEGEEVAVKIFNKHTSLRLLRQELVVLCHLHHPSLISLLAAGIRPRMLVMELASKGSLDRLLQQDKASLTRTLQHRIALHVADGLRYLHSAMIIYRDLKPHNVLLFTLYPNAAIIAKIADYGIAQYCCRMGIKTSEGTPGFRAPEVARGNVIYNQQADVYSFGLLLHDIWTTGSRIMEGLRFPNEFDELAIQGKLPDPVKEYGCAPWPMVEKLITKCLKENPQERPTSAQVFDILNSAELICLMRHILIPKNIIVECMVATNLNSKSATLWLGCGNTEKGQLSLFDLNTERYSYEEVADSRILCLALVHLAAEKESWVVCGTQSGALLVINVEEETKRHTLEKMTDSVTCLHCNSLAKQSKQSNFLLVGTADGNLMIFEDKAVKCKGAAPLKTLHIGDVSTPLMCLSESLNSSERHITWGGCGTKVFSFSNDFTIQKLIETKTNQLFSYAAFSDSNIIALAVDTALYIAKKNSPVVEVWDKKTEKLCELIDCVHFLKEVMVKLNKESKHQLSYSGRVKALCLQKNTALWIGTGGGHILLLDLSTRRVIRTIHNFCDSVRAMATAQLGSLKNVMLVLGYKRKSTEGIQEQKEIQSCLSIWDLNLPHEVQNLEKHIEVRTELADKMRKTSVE
Chain of Mast/stem cell growth factor receptor Kit (Homo sapiens), P10721 [L576P] (P10721 whole entry L576P): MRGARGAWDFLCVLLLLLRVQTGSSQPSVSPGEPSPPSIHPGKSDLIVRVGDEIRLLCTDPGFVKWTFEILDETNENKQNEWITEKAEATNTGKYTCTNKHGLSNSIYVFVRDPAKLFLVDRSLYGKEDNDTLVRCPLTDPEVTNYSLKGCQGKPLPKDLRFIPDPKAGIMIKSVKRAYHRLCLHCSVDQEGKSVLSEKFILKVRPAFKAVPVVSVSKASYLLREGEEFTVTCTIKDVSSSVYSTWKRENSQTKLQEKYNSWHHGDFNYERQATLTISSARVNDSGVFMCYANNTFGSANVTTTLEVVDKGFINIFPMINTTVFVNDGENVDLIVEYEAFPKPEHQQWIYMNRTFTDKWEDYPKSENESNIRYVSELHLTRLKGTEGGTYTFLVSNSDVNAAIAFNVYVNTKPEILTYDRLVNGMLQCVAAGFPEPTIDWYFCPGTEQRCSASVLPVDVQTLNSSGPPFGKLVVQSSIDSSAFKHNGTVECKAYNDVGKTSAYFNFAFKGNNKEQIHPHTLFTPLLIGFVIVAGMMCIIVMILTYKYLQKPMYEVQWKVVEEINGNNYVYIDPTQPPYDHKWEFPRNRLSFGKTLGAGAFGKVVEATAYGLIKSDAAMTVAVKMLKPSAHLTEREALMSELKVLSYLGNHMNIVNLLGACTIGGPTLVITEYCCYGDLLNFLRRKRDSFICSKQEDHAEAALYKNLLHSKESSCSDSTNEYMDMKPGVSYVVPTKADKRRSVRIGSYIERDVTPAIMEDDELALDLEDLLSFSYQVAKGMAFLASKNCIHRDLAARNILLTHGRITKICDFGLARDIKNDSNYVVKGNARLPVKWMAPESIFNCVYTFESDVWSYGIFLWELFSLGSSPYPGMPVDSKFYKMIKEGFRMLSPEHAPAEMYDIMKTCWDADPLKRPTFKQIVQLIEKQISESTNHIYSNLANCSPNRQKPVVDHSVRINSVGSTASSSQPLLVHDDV

In the case of `COc1cc(C(=O)N2CCC(N3CCN(C)CC3)CC2)ccc1Nc1ncc2c(n1)N(C)c1ccccc1C(=O)N2C`, the inhibition [1] is reported as “Active”, the inhibition [2] is reported as “Active” and the inhibition (Mus musculus [3]) is reported as “inactive”.
With `CNc1nc(Nc2ccc(C(=O)N3CCOCC3)cc2OC)ncc1Cl` the inhibition (Mus musculus [4]) was “Dose-dependent effect”, the inhibition (Mus musculus [5]) was “Active” and the inhibition [6] was over 80%. For the same compound, the inhibition in vivo at 3 mg/kg (Mus musculus [7]) was 40%, the inhibition (Mus musculus [8]) was “Active” and the IC50 [9] was 2100 nM. The inhibition (Mus musculus [10]) was “Active”, the t1/2 (Liver) was 13 min and the inhibition (Mus musculus [11]) was “Active”. For the same compound, the “inhibition (INH)” value (Mus musculus [12]) was over 90%, the inhibition (Mus musculus [13]) was “Active” and the inhibition [14] was “Dose-dependent effect”. For the same compound, the inhibition [15] was “Dose-dependent effect”, the t1/2 (Mus musculus [16]) was 7.8 min and the inhibition in vivo at 100 mg/kg (Mus musculus [17]) was 35%. For the same compound, the inhibition in vivo at 30 mg/kg (Mus musculus [18]) was 40%, the inhibition (Mus musculus [19]) was “Dose-dependent effect” and the inhibition (Mus musculus [20]) was “Dose-dependent effect”. For the same compound, the inhibition in vivo at 10 mg/kg (Mus musculus [21]) was 80%, the inhibition (Mus musculus [22]) was “Active” and the inhibition in vivo at 100 mg/kg (Mus musculus [23]) was 35%. The AUClast (Mus musculus [24]) was 502 ng·h/mL, the inhibition [25] was “Active” and the inhibition (Mus musculus [26]) was “Active”. The inhibition (Mus musculus [27]) was “Dose-dependent effect”, the inhibition in vivo at 50 mg/kg (Mus musculus [28]) was 70% and the inhibition (Mus musculus [29]) was “Dose-dependent effect”. For the same compound, the inhibition [30] was over 80%, the inhibition (Mus musculus [31]) was “Active” and the inhibition in vivo at 100 mg/kg (Mus musculus [3]; C57BL/6, Brain, route intraperitoneal) was 70%. The inhibition in vivo at 100 mg/kg (Mus musculus [32]) was 35%, the bioavailability [33] was 67% and the IC50 [34] was 600 nM. The inhibition in vivo at 100 mg/kg (Mus musculus [35]) was 35% and the inhibition (Mus musculus [36]) was “Dose-dependent effect”.
